The list is not random: actives were taken first. Their share in the collection is about 2.3%.
OXTR ag: human OXTR agonism; activation, % at 3 µM; CHO-OTR cells, Fluo-8 calcium fluorescence; normalized: DMSO 0%, oxytocin 100%; 320,000 compounds, 0.32% hits; P30559;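 active = activation above the mean of all tested compounds plus 3 SD, cutoff set per screening run, cut at about 20% in these data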;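 also: peak over basal fluorescence ratio from a 100 s FLIPR kinetic read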
Target sequence (P30559 whole entry, looked up): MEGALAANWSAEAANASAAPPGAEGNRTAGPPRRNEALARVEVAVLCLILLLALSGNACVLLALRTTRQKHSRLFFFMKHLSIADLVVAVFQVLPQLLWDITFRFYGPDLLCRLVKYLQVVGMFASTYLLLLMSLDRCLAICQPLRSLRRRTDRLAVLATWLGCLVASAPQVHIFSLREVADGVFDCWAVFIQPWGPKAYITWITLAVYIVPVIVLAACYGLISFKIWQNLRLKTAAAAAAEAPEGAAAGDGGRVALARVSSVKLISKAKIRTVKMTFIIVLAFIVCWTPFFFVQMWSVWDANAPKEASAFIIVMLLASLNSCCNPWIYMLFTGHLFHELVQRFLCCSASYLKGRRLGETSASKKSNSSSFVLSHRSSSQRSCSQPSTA
TAAR1 ag: agonists of human TAAR1 | activation, % at 3 µM | Q96RJ0 | 360,000 compounds, 0.99% hits | CHO RD-HGA16 TAAR1, Fluo-8 calcium fluorescence; vehicle wells 0%, saturating PEA agonist 100%;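 active = activation above the mean activation of all test compounds in the run plus 3 SD, cut at about 38% in these data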
Target sequence (Q96RJ0 whole entry, looked up): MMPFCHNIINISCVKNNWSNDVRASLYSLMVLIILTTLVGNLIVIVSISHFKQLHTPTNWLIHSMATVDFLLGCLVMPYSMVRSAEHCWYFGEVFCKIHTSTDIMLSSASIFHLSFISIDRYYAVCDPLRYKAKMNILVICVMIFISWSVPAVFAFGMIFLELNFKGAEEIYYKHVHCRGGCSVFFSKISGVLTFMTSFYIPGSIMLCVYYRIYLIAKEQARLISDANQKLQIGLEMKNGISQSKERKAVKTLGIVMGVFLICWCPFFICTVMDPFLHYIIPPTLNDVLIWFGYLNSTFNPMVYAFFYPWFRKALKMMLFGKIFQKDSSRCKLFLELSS
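System: CHO-derived RD-HGA16 cells with stable Gα16 and human TAAR1 / Times: 17-24 h plating, Fluo-8 75 min 37 °C, 30 min RT / Technique: calcium-sensitive Fluo-8 signal, excitation 470-495, emission 515-575 nm / Measure: % activation relative to PEA EC100 response / Benchmarks: DMSO and PEA EC100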
TAAR1 antag: antagonists of human TAAR1; 360,000 compounds, 1.5% hits; CHO RD-HGA16 TAAR1, Fluo-8 calcium fluorescence, antagonist; AID 624466; inhibition, % at 3 µM;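 active = inhibition above a per-plate cutoff, the mean inhibition of test compounds on that plate plus 3 SD, cut at about 49% in these data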;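 also: 0% = DMSO plus EC80 beta-PEA response and 100% = DMSO alone without agonist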
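Test system: hTAAR1-expressing CHO RD-HGA16 cells, Gα16-coupled; Probe or stimulus: EC80 β-phenethylamine stimulus; Compound dosing: single nominal final test compound concentration of 3 µM; Timing: 140 s kinetic read after compound, 140 s after agonist; Signal: Fluo-8 calcium-sensitive fluorescence; Measure: % inhibition of agonist calcium response; Controls: DMSO and EC80 PEA controls.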
V1R ag counter: activates human V1a receptor in oxytocin agonist counter-screen | P37288 | CHO-V1R cells, Fluo-8 calcium fluorescence, agonist mode; 0% DMSO, 100% 3 nM vasopressin | activation, % at 3 µM | 320,000 compounds, 0.25% hits | AID 2797;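 active = activation above the mean activation of all tested compounds plus 3 SD, per screening run, cut at about 20% in these data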;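 also: signal is peak over basal fluorescence ratio across a 100 second FLIPR read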
OXTR potentiator: potentiators of human oxytocin receptor. 320,000 compounds, 0.061% hits. activation, % at 3 µM. CHO-OTR cells, Fluo-8 calcium fluorescence, potentiator mode; 0% = oxytocin EC15, 100% = EC100. AID 2445;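 active = activation above that plate's cutoff, the mean activation of tested compounds plus 3 SD, cut at about 6.6% in these data, passing the limit was not always enough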;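 also: 100% uses oxytocin at 75 nM as the full agonist control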
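Replication – single well per compound, singlicate · Assay system – CHO cell line stably expressing human OTR · Timing – 6 min pre-incubation, 100 s read · Measure – normalized max/min fluorescence ratio, % activation · Doses – 3.0 µM, one dose · Detection – Fluo-8 calcium dye fluorescence · Probe or stimulus – oxytocin near EC15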
nonsel antag count: nonselective antagonism, TAAR1 counter-screen; shares compounds with TAAR1 antag; counterscreen cell line, calcium fluorescence, antagonist mode; inhibition, % at 3 µM; 2,400 compounds, 77% hits; AID 651780; in the data active = inhibition above about 22%;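 also: CHO-Ga16 host cells stimulated with ATP at an EC80 level; 0% = agonist EC80 plus vehicle and 100% = vehicle without agonist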
TAAR1 antag conf: confirmation of human TAAR1 antagonists; shares compounds with TAAR1 antag; TAAR1-expressing cells, fluorescence antagonist read-out; inhibition, % at 3 µM; 2,400 compounds, 40% hits; AID 651785; in the data active = inhibition above about 49%;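 also: CHO-Ga16 host cells challenged with agonist PEA near its EC80; 0% = agonist at EC80 plus vehicle and 100% = vehicle with no agonist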
Ga16 nonsel ag: counter-screen for TAAR1 antagonists: nonselective Ga16 agonists | activation, % at 3 µM | 2,400 compounds, 18% hits | AID 651953 | Ga16-expressing cells, calcium fluorescence, agonist counterscreen | shares compounds with TAAR1 antag; in the data active = activation above about 12%;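 also: 0% = vehicle wells and 100% = saturating stimulus response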
TAAR1 ag count: activates human TAAR1 in antagonist counter-screen; shares compounds with TAAR1 antag; hTAAR1 cell line, fluorescence activation, agonist mode; activation, % at 3 µM; 2,400 compounds, 2% hits; AID 651955; in the data active = activation above about 37%;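 also: CHO cells stably expressing TAAR1 with calcium dye readout; 0% = DMSO vehicle and 100% = full agonist response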
* = called active by the depositor; nt = not tested or not shown.

SMILES	OXTR ag	TAAR1 ag	TAAR1 antag	V1R ag counter	OXTR potentiator	nonsel antag count	TAAR1 antag conf	Ga16 nonsel ag	TAAR1 ag count
O=C1CSC(c2cccc(O)c2)N1Cc1ccccc1 (stereo not given)	2	5	2	4	0	nt	nt	nt	nt
COc1cccc(N2CCN(C(=O)CCc3nnc4ccc(N5CCCC5)nn34)CC2)c1	-3	2	2	-1	-8	nt	nt	nt	nt
COc1ccccc1Nc1nnc(SCc2nnc(-c3cc(OC)c(OC)c(OC)c3)o2)s1	-3	10	58*	-2	-1	25*	34	8	7
Cc1ccc2nc(C(F)(F)F)c(C#N)c(N)c2c1	0	9	-3	1	1	nt	nt	nt	nt
COc1cccc(/C=N/Nc2nnc3c(n2)[nH]c2ccccc23)c1OC	-2	12	61*	-3	-9	17	22	6	3
COc1ccc(OC)c(-c2cc(C3CCN(c4ncccc4[N+](=O)[O-])CC3)[nH]n2)c1	0	6	10	1	-14	nt	nt	nt	nt
CN(C)c1ccc(C(C(=O)NCC2CCCO2)N(Cc2ccco2)C(=O)c2snc(C(N)=O)c2N)cc1 (stereo not given)	0	20	67*	2	-22	34*	52*	9	11
Cc1ccc(-c2nnc(SCC(=O)N/N=C/c3ccccc3C(=O)O)n2-c2ccc(Cl)cc2)cc1	0	1	-31	0	-1	nt	nt	nt	nt
O=C1N[C@@H](Cc2c[nH]c3ccccc23)COC(=O)[C@H](Cc2ccc(F)cc2)C/C=C\C[C@@H]1CC(=O)N(CCO)Cc1ccccc1	0	6	34	0	-9	nt	nt	nt	nt
CN(C)S(=O)(=O)c1ccc(C(=O)Nc2nc(-c3cccs3)cs2)cc1	9	8	54*	10	-9	33*	37	12*	9
CCOc1ccc(S(=O)(=O)N2CCCCC2)cc1NC(=O)CN1C(=O)NC(CC)(c2ccccc2)C1=O (stereo not given)	1	2	17	1	-7	nt	nt	nt	nt
NNc1nc2ccccc2c(=O)n1Cc1ccccc1	0	2	24	5	-15	nt	nt	nt	nt
Cc1ccc(C(=O)Nc2cccc(C(F)(F)F)c2)cc1Nc1ncnc2nc[nH]c12	-1	4	52*	1	-14	32*	41	6	1
Cc1cccc(C)c1NC(=O)CN(Cc1ccccc1)Cc1ccccc1	nt	16	62*	nt	nt	23*	26	4	9
Cc1cc(C)c(S(=O)(=O)N2CCN(C(=O)c3c(C)nn(-c4ccccc4)c3Cl)CC2)c(C)c1	nt	13	68*	nt	nt	35*	46	8	5
COc1ccc(OCC(=O)Nc2cccc(-c3nc4ccccc4[nH]3)c2)cc1	8	16	48	5	-11	nt	nt	nt	nt
COc1ccccc1NC(=O)Nc1nc(CC(=O)N2CCN(c3ccccc3OC)CC2)cs1	0	21	69*	4	-16	35*	54*	11	8
COc1ccc(-c2cc(C(=O)OCC(=O)N3CCCC3)c3ccccc3n2)cc1	-2	6	15	-2	5	nt	nt	nt	nt
O=C(Nc1ccc(Cl)c(S(=O)(=O)N2CCOCC2)c1)c1cc(-c2ccccn2)nc2ccccc12	1	25	63*	1	-24	43*	57*	14*	13
COc1cc(-c2noc(C)c2C#Cc2ccsc2)cc(OC)c1OC	0	28	65*	1	-10	18	34	6	20
CC1(C)C(=O)Nc2ccccc2N1C(=O)COC(=O)/C=C/c1ccc(OC(F)F)cc1	-1	21	57*	0	-10	31*	46	12*	10
CCc1cc(=O)oc2cc(C)cc(OCC(=O)NCCc3c[nH]c4ccccc34)c12	3	5	69*	1	-7	29*	40	6	1
NC(=O)c1nsc(C(=O)N(c2ccccc2)C(C(=O)NCc2ccc(F)cc2)c2ccco2)c1N (stereo not given)	4	17	68*	6	-13	21*	53*	9	40*
Cc1ccc(C)c(OCCC(=O)OCC(=O)Nc2ccc(C)c(S(=O)(=O)N3CCCCC3)c2)c1	2	6	53*	4	-14	39*	44	7	8
CC1CC1c1ccc(/C=C(\C#N)C(=O)Nc2ccc(Cl)cc2)o1 (stereo not given)	-1	6	52*	1	-4	17	37	7	11
SMILES	OXTR ag	TAAR1 ag	TAAR1 antag	V1R ag counter	OXTR potentiator	nonsel antag count	TAAR1 antag conf	Ga16 nonsel ag	TAAR1 ag count
C=CC[C@H](CC(=O)N(CCO)Cc1ccccc1)C(=O)N[C@@H](COC(=O)[C@H](CC=C)CC(=O)OC(C)(C)C)Cc1c[nH]c2ccccc12	-1	14	69*	0	-9	30*	42	5	3
O=C(Nc1ccc(-c2nnc(-c3ccco3)o2)cc1)C(c1ccccc1)c1ccccc1	1	18	74*	1	-5	32*	43	6	2
N#Cc1cc(Oc2ccc(Cl)cc2)c(N2CCOCC2)cc1C#N	-2	10	-13	-1	-9	nt	nt	nt	nt
CC(C)NC(=O)C1(C)CN(S(C)(=O)=O)CC(=O)N1C1CCN(Cc2ccccc2)CC1 (stereo not given)	nt	-1	-13	nt	nt	nt	nt	nt	nt
COC(=O)[C@H](Cc1c[nH]c2ccccc12)NC(=O)CCCc1c[nH]c2ccccc12	7	18	45	18	-15	nt	nt	nt	nt
Cc1ccc(C)c(NC(=O)CCN2C(=O)c3ccccc3C2=O)c1	nt	5	-9	nt	nt	nt	nt	nt	nt
Cc1ccc2nc(-c3ccc(CN4CCC(c5nc6ccccc6[nH]5)CC4)cc3)c(-c3ccccc3)nc2c1	nt	32	73*	nt	nt	46*	60*	15*	21
CCNS(=O)(=O)c1c(C)cc(C)c(N(C)S(=O)(=O)c2ccccc2)c1C	0	7	1	2	-7	nt	nt	nt	nt
O=C(O)CC1(C(=O)O)CC2C=CC1C2 (stereo not given)	nt	1	4	nt	nt	nt	nt	nt	nt
CCn1cnc2c(Nc3cc(F)cc(F)c3)nc(C#N)nc21	0	11	-6	-1	-5	nt	nt	nt	nt
COc1ccc(NC(=O)c2cccc(N3C(=O)C4C5C=CC(C6CC56)C4C3=O)c2)cc1 (stereo not given)	7	12	63*	15	-5	35*	54*	13*	10
Cc1ccc2nc(N(CCCN(C)C)C(=O)CS(=O)(=O)c3ccccc3)sc2c1	4	4	0	1	-1	nt	nt	nt	nt
